Experimental findings from ChEMBL document CHEMBL5370653, “Stereoselective Synthesis, Pro-resolution, and Anti-inflammatory Actions of RvD5n-3 DPA” (J Nat Prod, 2023) are described below.

SMILES strings stand for the structures. The source made the active and inactive calls. The calls are words filed in the database; no cut-off is given here.

Data set [1] deals with Macrophage. The experiment in a line: Induction of phagocytosis in human macrophages assessed as clearance of pHrodo red-conjugated zymosan A particles at 0.001 to 10 nM measured after 2 hrs by hoechst 33342 staining based high content imaging analysis. It is filed as functional, cell-based. Conditions: dose 0.001-10 nM. The gist of the method:
(§1)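 Macrophages from donor PBMCs (7 days, RPMI-1640, 10% human serum, 20 ng/mL GM-CSF), 50,000 cells/well, adhered overnight, Hoechst-stained. Pretreated 15 min at 37 °C in RPMI-1640 with 0.001–10 nM or 0.05% ethanol vehicle. Opsonized pHrodo particles added (S. aureus or E. coli 5 μg/well, zymosan 2.5 μg/well). Phagocytosis imaged over 2 h. Mean ± SEM, N = 6 donors.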

Data set [2] can be described thus: Retention time of the compound in human serum by RP-LC-MS/MS. It is filed as ADME, cell-free. The gist of the method:
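Pooled human serum (0.5 mL) mixed with 2 volumes cold MeOH containing d5-Maresin 1, held at −20 °C ≥45 min, then centrifuged. Automated C18 SPE at pH 3.5. Analyzed on a C18 Poroshell column at 0.5 mL/min with a MeOH/H2O/acetic acid gradient. MRM transition 361 > 199.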

The subject of data set [3] is Macrophage. As to the kind of experiment: Induction of phagocytosis in human macrophages assessed as clearance of pHrodo green conjugated Staphylococcus aureus at 0.001 to 10 nM measured after 2 hrs by hoechst 33342 staining based high content imaging analysis. As to conditions: dose 0.001-10 nM. It is filed as functional, cell-based. Summed up:
as §1

Data set [4] concerns Macrophage. The experiment in a line: Induction of phagocytosis in human macrophages assessed as clearance of pHrodo red-conjugated Escherichia coli at 0.001 to 10 nM measured after 2 hrs by hoechst 33342 staining based high content imaging analysis. It is filed as functional, cell-based. As to conditions: dose 0.001-10 nM. Summed up:
as §1

The test system of data set [5] is Neutrophil. The experiment in a line: Induction of phagocytosis in human Neutrophil assessed as clearance of pHrodo red-conjugated Escherichia coli at 0.001 to 10 nM measured after 2 hrs by hoechst 33342 high content imaging analysis. It is filed as functional, cell-based. Conditions: dose 0.001-10 nM. Summed up:
(§2)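 Blood neutrophils from healthy donors, Hoechst 33342-stained, in X-VIVO15 with 2 mM L-glutamine and 1% pen/strep, 250,000 cells/well, adhered 30 min at 37 °C. Pretreated 15 min at 37 °C with 0.001–10 nM or 0.05% ethanol vehicle. Then given IgG-opsonized pHrodo particles (S. aureus 5 μg/well, E. coli 5 μg/well, zymosan 2.5 μg/well). Signal rise imaged over 2 h. Mean ± SEM, N = 6 donors.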

Data set [6] relates to Neutrophil. As to the kind of experiment: Induction of phagocytosis in human neutrophils assessed as clearance of pHrodo green conjugated Staphylococcus aureus at 0.001 to 10 nM measured after 2 hrs by hoechst 33342 staining based high content imaging analysis. It is filed as functional, cell-based. Conditions: dose 0.001-10 nM. The gist of the method: as §2
For data set [7], the system named is Neutrophil. As to the kind of experiment: Induction of phagocytosis in human neutrophils assessed as clearance of pHrodo red-conjugated zymosan A particles at 0.001 to 10 nM measured after 2 hrs by hoechst 33342 staining based high content imaging analysis. It is filed as functional, cell-based. Conditions: dose 0.001-10 nM. The gist of the method: as §2
In data set [8] the test system is Macrophage. As to the kind of experiment: Antiinflammatory activity in human macrophages assessed as decrease in CD142 level at 10 nM incubated for 7 days by flow cytometry analysis. It is filed as functional, cell-based. Conditions: time 7.0 day. The gist of the method:
(§3)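 PBMCs from healthy donors (dextran RBC sedimentation, Histopaque-1077) seeded in low-adhesion plates, 800,000 cells/well. Differentiated to macrophages over 7 days in RPMI-1640 with 10% human serum and 20 ng/mL GM-CSF, with 10 nM test agent or 0.05% ethanol vehicle. Lifted with 5 mM EDTA, Fc-blocked with gamma globulins, surface-stained, then fixed/permeabilized for Arg1. Median fluorescence intensities analyzed by PLS-DA and VIP scores.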
On the technique in general: In flow cytometry, cells or beads pass a laser one at a time.

For data set [9], the system named is Macrophage. The experiment in a line: Antiinflammatory activity in human macrophages assessed as decrease in CD80 level at 10 nM incubated for 7 days by flow cytometry analysis. It is filed as functional, cell-based. Conditions: time 7.0 day. The gist of the method:
as §3

The test system of data set [10] is Macrophage. The experiment in a line: Antiinflammatory activity in human macrophages assessed as increase in arginase-1 level at 10 nM incubated for 7 days by flow cytometry analysis. It is filed as functional, cell-based. Conditions: time 7.0 day. The gist of the method: as §3
Data set [11] concerns Macrophage. As to the kind of experiment: Antiinflammatory activity in human macrophages assessed as increase in MerTK level at 10 nM incubated for 7 days by flow cytometry analysis. It is filed as functional, cell-based. As to conditions: time 7.0 day. The gist of the method: as §3
In data set [12] the test system is Macrophage. The experiment in a line: Antiinflammatory activity in human macrophages assessed as increase in CD163 at 10 nM incubated for 7 days by flow cytometry analysis. As to conditions: time 7.0 day. It is filed as functional, cell-based. The gist of the method:
as §3

Regarding `CC/C=C\C[C@H](O)/C=C/C=C\C/C=C\C=C\[C@@H](O)CCCCCC(=O)O`, the outcome with Macrophage [1], with Macrophage [3], with Macrophage [4], in the data set with Neutrophil [5], in the data set on Neutrophil [6] and in the data set with Neutrophil [7] was Active. Besides, the outcome in the data set on Macrophage [8], in the data set with Macrophage [9], in the data set on Macrophage [10], in the data set on Macrophage [11] and with Macrophage [12] was Active. The Retention_time in data set [2] was determined as 13.5 min.
